Test results from ChEMBL document CHEMBL4699420, “Pyrazolyl-pyrimidones inhibit the function of human solute carrier protein SLC11A2 (hDMT1) by metal chelation” (RSC Med Chem, 2020).
Active and inactive are the calls of the source. The rule behind the calls is not given here.

Assays:
HEK293T [1] = test: (§1) Metal chelating activity assessed as inhibition of human DMT1 expressed in HEK293T cells by measuring inhibition of radiolabeled 55Fe2+ uptake at 10 uM preincubated with compound for 5 mins followed by incubation with Fe2+ and radiolabeled 55Fe2+ for 15 mins at extracellular pH of 5.5 by scintillation counting analysis; type: cell-based; conditions: time 20.0 min
Outline: (§2)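 HEK293T cells were seeded 30,000/well and transiently transfected with DsRED-hDMT1 by Lipofectamine 24 h later; assays ran the next day. After a wash in uptake solution, cells got a 5 min compound preincubation, then 15 min RT uptake in pH 5.5 uptake solution with 100 μM ascorbate, Fe²⁺ and ⁵⁵Fe²⁺ (0.5 μCi/mL). An ice-cold pH 7.5 wash followed, then scintillation counting, with cpm converted to influx rates.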

[2] = Metal chelating activity assessed as compound-Cd2+ complex formation by measuring precipitation at 0.4 mM in aqueous buffer of pH 5.5 by isothermal titration calorimetry
Outline: (§3)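 Cadmium chloride titrated into 0.4 mM compound (from 10 mM DMSO stock) at 25 °C, stirring 750 rpm. Buffer was 20 mM HEPES/150 mM NaCl pH 7.5 or 20 mM MES/150 mM NaCl pH 5.5. First injection 0.4 μL, then 2 μL every 150 s. Buffer/DMSO control titrations run. Fit to a one-set-of-sites model, with fitting errors on KD.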

[3] = as §1, with “ZIP8” for “DMT1”, “uptake” for “uptake at 10 uM”, “7.4” for “5.5”; type: cell-based; conditions: HEK-293T
Outline: as §2, with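 “DsRED-hZIP8” for “DsRED-hDMT1”, “Cells” for “After a wash in uptake solution, cells”, “uptake” for “uptake in pH 5.5 uptake solution”, “ice-cold” for “ice-cold pH 7.5”, “counts” for “cpm”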

HEK293T [4] = test: as §1, with “ZIP8” for “DMT1”, “7.4” for “5.5”; type: cell-based; conditions: time 20.0 min
Outline: as §2, with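 “DsRED-hZIP8” for “DsRED-hDMT1”, “Cells” for “After a wash in uptake solution, cells”, “uptake” for “uptake in pH 5.5 uptake solution”, “ice-cold” for “ice-cold pH 7.5”, “counts” for “cpm”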

[5] = Metal chelating activity assessed as compound-Fe2+ complex formation at 20 uM preincubated with Fe2+ for 5 mins followed by calcein challenge in aqueous buffer of pH 5.5 and measured after 5 mins by calcein quenching assay; conditions: time 10.0 min
[6] = Metal chelating activity assessed as compound-Cd2+ complex formation by UV-Vis titration based analysis
[7] = target: T1, Natural resistance-associated macrophage protein 2 (Homo sapiens, UniProt P49281); test: Inhibition of human DMT1 expressed in Xenopus oocytes assessed as inhibition of channel currents at -50 mV holding potential by two-electrode voltage clamp assay; type: cell-based; conditions: oocyte
T1 sequence (P49281 whole entry): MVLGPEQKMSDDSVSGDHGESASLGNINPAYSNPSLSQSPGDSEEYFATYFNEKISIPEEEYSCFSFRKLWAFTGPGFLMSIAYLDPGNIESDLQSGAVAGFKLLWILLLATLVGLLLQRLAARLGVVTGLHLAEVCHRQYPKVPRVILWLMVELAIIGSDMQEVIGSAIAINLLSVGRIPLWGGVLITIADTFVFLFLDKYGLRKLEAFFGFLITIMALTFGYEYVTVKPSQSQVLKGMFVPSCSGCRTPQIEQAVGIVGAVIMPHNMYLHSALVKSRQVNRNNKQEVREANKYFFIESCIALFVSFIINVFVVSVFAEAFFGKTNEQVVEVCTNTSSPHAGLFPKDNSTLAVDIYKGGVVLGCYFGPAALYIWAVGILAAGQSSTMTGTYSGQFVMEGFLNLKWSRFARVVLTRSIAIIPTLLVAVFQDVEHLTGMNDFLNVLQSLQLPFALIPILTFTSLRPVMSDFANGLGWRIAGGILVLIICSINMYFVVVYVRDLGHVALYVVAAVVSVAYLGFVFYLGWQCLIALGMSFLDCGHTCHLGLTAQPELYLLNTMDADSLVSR
Outline: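 Xenopus oocytes were injected with 20 ng hDMT1 cRNA and used 3–5 days later. Holding current at Vh −50 mV was recorded, low-pass filtered at 500 Hz and digitized at 5 kHz.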

[8] = Metal chelating activity assessed as compound-Cd2+ complex formation at ratio of 2:1 at 0.4 mM in aqueous buffer of pH 7.4 by isothermal titration calorimetry; outline: as §3
[9] = Metal chelating activity assessed as compound-Fe2+ complex formation by measuring precipitation at 10 uM incubated with radilolabeled-55Fe2+ for 15 mins in aqueous buffer of pH 7.4 by scintillation counting analysis
Outline: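 Uptake solution (pH 7.4) with 1 μM Fe2+, 100 μM ascorbic acid, 0.5 μCi/mL 55Fe2+ and 10 μM compound, incubated 15 min at RT in polypropylene tubes. Aliquots taken in quadruplicate for scintillation counting of remaining 55Fe2+.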

[10] = Metal chelating activity assessed as compound-Fe2+ complex formation by UV-Vis titration based analysis
[11] = target: T1, Natural resistance-associated macrophage protein 2; test: Inhibition of human DMT1 expressed in HEK293 cells assessed as inhibition of radiolabeled 55Fe2+ uptake incubated for 1 hr by microplate scintillation counting analysis; type: cell-based; conditions: in the assay text read “incubated for 15 mins” for “incubated for 1 hr”
Outline: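 HEK293 cells stably expressing DsRED-hDMT1 were cultured in DMEM with 10% FBS, 10 mM HEPES and 1 mM Na-pyruvate, and seeded 50,000/well 24 h ahead. Cells got a 5 min compound preincubation, then 15 min RT uptake at pH 5.5 with 100 μM ascorbate, Fe²⁺ and ⁵⁵Fe²⁺ (0.5 μCi/mL). After an ice-cold pH 7.5 wash, cells sat 1 h in scintillant. Counts were converted to influx rates and fitted with a 4-parameter sigmoid for IC50.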

[12] = Metal chelating activity assessed as compound-Fe2+ complex formation by measuring precipitation at 10 uM incubated with radilolabeled-55Fe2+ for 15 mins in aqueous buffer of pH 7.4 by scintillation counting analysis
[13] = target: T2, Natural resistance-associated macrophage protein 2 (Homo sapiens) (UniProt P49281); test: Inhibition of human DMT1 expressed in HEK293T cells by measuring inhibition of radiolabeled 55Fe2+ uptake at 10 uM preincubated with compound for 5 mins followed by incubation with Fe2+ and radiolabeled 55Fe2+ for 15 mins at extracellular pH of 5.5 by scintillation counting analysis; type: cell-based; conditions: time 20.0 min
T2 sequence (whole entry): T1 sequence (P49281 whole entry)
Outline: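 HEK293T cells seeded at 30,000/well 48 h ahead and transiently transfected 24 h later with DsRED-hDMT1. After wash in uptake buffer, 5 min preincubation with compound, then 15 min at RT in pH 5.5 uptake solution with 100 μM ascorbic acid, Fe2+ and 55Fe2+ (0.5 μCi/mL). Ice-cold pH 7.5 wash, scintillation counting, cpm converted to influx rate.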

[14] = target: T2, Natural resistance-associated macrophage protein 2 (Homo sapiens); test: Inhibition of human DMT1 expressed in Xenopus laevis oocytes assessed as reduction in radiolabeled 55Fe2+ uptake at 10 uM preincubated for 5 mins followed by incubation with Fe2+ and radiolabeled 55Fe2+ and measured after 10 mins by scintillation counting method relative to control; type: cell-based; conditions: Oocyte, time 15.0 min
Outline: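 Xenopus oocytes injected with 20 ng hDMT1 cRNA, tested 3-5 days later, 10-15 oocytes per condition. 5 min RT in pH 5.5 transport medium with 10 μM compound, then 10 min with compound, 100 μM ascorbate, 1 μM Fe2+ and 0.5 μCi/mL 55Fe2+. Ice-cold rinse with 250 μM Fe2+, SDS solubilization, scintillation counting. Compound-free and non-injected oocytes run in parallel.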

Cc1cc(=O)[nH]c(-n2nc(-c3ccccc3)cc2C)n1
inhibition (HEK293T [1]): < 20%

CCc1cc(=O)[nH]c(-n2[nH]c(C)cc2=O)n1
inhibition (HEK293T [1]): < 20%

Cc1cc(=O)[nH]c(-n2[nH]c(C)c(C(=O)Nc3cccc(C(F)(F)F)c3)c2=O)n1
inhibition (HEK293T [1]): < 20%

Cc1cc(=O)[nH]c(-n2nc3c(c2C)CCCC3)n1
Activity [2]: Active | IC50 [3]: 1.4 µM | Activity (HEK293T [4]): Active | Activity [5]: Active | Activity [6]: inactive | IC50 [7]: Not Active | Activity [8]: Active | Activity (HEK293T [1]): Active | Activity [9]: Active | Activity [10]: inactive

Cc1cc(=O)[nH]c(-n2nc3c(c2C)CNCC3)n1
inhibition (HEK293T [1]): < 20%

Cc1cc(O)nc(-n2nc(C)cc2C)n1
Activity (HEK293T [4]): Active | Activity [5]: inactive | Activity (HEK293T [1]): Active | Activity [9]: inactive

Cc1cc(=O)[nH]c(-n2nc3c(c2C)COCC3)n1
inhibition (HEK293T [1]): < 20%

Cc1cc(=O)[nH]c(-n2nc(C)c(Cc3ccccc3)c2C)n1
inhibition (HEK293T [1]): < 20%

N=C(N)SCc1cccc(CSC(=N)N)c1
IC50 [11]: 7 µM

CCOC(=O)c1cnc(-n2[nH]c(C)cc2=O)[nH]c1=O
inhibition (HEK293T [1]): < 20%

CCc1cc(=O)n(-c2nc(C)cc(=O)[nH]2)[nH]1
inhibition (HEK293T [1]): < 20%

Cc1cc(=O)[nH]c(-n2nc3c(c2C)CCC3)n1
inhibition (HEK293T [1]): < 20%

Cc1nn(-c2ccccn2)c(O)c1C(=O)Nc1cccc(C(F)(F)F)c1
Activity [12]: Active | Activity (HEK293T [4]): Active | Activity [5]: Active | Activity (HEK293T [1]): Active | Activity [9]: Active

Cc1cc(=O)[nH]c(-n2[nH]c(C)c(Cc3ccccc3)c2=O)n1
inhibition (HEK293T [1]): < 20%

Cc1cc(=O)[nH]c(-n2nc(C(C)(C)C)cc2C)n1
inhibition (HEK293T [1]): < 20%

N=C(N)SCc1cccc2c1oc1c(CSC(=N)N)cccc12
inhibition [13]: Active | inhibition [14]: 100% | Activity (HEK293T [4]): inactive | Activity [9]: inactive

Cc1cc(=O)[nH]c(-n2nc(C)c(-c3ccccc3)c2C)n1
inhibition (HEK293T [1]): < 20%

Cc1cc(C)nc(-n2nc(C)cc2C)n1
inhibition (HEK293T [1]): < 20%
